Source: ChEMBL document CHEMBL2040734, “Benzothiazoles: search for anticancer agents” (2012)

Legend:
Assay type in all cases: functional
SW-620 [1] = experiment: Growth inhibition of human SW620 cells after 48 hrs by sulforhodamine B assay; conditions: SW-620, 48 h; for CC50: read-out: LC50 (the source's name)
How it was run: (§1)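 Adherent NCI-60 lines were grown in RPMI 1640 with 5% FBS and 2 mM L-glutamine, plated at 5000–40,000 cells/well and preincubated 24 h. They were then exposed to five concentrations (0.01–100 µM, from a DMSO stock) for 48 h at 37 °C, 5% CO2. Cells were fixed with cold TCA (10% final, 60 min, 4 °C) and stained with 0.4% SRB. Dye was solubilized in 10 mM Tris base and A515 read. GI50 was derived from time-zero, control and treated absorbances.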

MDA-MB-231 [2] = experiment: Growth inhibition of human MDA-MB-231 cells after 48 hrs by sulforhodamine B assay; conditions: MDA-MB-231, 48 h; how it was run: as §1
OVCAR-5 [3] = experiment: Cytotoxicity against human OVCAR5 cells assessed as cell growth at 0.01 uM after 48 hrs by sulforhodamine B assay; conditions: OVCAR-5, 48 h, read-out: Activity
RPMI-8226 = experiment: Cytotoxicity against human RPMI8226 cells assessed as cell growth at 1 uM after 48 hrs by sulforhodamine B assay; conditions: RPMI-8226, 48 h, read-out: Activity
OVCAR-3 [4] = experiment: Growth inhibition of human OVCAR3 cells after 48 hrs by sulforhodamine B assay; conditions: OVCAR-3, 48 h; for CC50: read-out: LC50 (the source's name); how it was run: as §1
SR = experiment: Cytotoxicity against human SR cells assessed as cell growth at 10 uM after 48 hrs by sulforhodamine B assay; conditions: read-out: Activity
MDA-MB-231 [5] = experiment: Cytotoxicity against human MDA-MB-231 cells assessed as cell growth at 0.01 uM after 48 hrs by sulforhodamine B assay; conditions: MDA-MB-231, 48 h, read-out: Activity
SF-539 = experiment: Cytotoxicity against human SF539 cells assessed as cell growth at 0.01 uM after 48 hrs by sulforhodamine B assay; conditions: SF-539, 48 h, read-out: Activity
SK-MEL-5 [6] = experiment: Cytotoxicity against human SK-MEL-5 cells assessed as cell growth at 0.01 uM after 48 hrs by sulforhodamine B assay; conditions: SK-MEL-5, 48 h, read-out: Activity
SW-620 [7] = experiment: Cytotoxicity against human SW620 cells assessed as cell growth at 0.1 uM after 48 hrs by sulforhodamine B assay; conditions: SW-620, 48 h, read-out: Activity
MDA-MB-435 = experiment: Cytotoxicity against human MDA-MB-435 cells assessed as cell growth at 100 uM after 48 hrs by sulforhodamine B assay; conditions: MDA-MB-435, 48 h, read-out: Activity
OVCAR-3 [8] = experiment: Cytotoxicity against human OVCAR3 cells assessed as cell growth at 100 uM after 48 hrs by sulforhodamine B assay; conditions: OVCAR-3, 48 h, read-out: Activity
786-0 [9] = experiment: Cytotoxicity against human 786-0 cells assessed as cell growth at 1 uM after 48 hrs by sulforhodamine B assay; conditions: 786-0, 48 h, read-out: Activity
How it was run: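 NCI-60 five-dose screen. Cells were grown in RPMI 1640 with 5% FBS and 2 mM L-glutamine and preincubated 24 h. Compound (DMSO stock) was tested at 0.01, 0.1, 1, 10 and 100 µM for 48 h at 37 °C. Cells were fixed in situ with cold TCA (final 10%) and stained with 0.4% SRB. A515 was read, and percent growth was calculated against time-zero and control plates.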

UO-31 = experiment: Cytotoxicity against human UO31 cells assessed as cell growth at 0.1 uM after 48 hrs by sulforhodamine B assay; conditions: UO-31, 48 h, read-out: Activity
OVCAR-5 [10] = experiment: Cytotoxicity against human OVCAR5 cells assessed as cell growth at 10 uM after 48 hrs by sulforhodamine B assay; conditions: OVCAR-5, 48 h, read-out: Activity
SK-MEL-5 [11] = experiment: Cytotoxicity against human SK-MEL-5 cells assessed as cell growth at 0.1 uM after 48 hrs by sulforhodamine B assay; conditions: SK-MEL-5, 48 h, read-out: Activity
HT-29 = experiment: Cytotoxicity against human HT-29 cells assessed as cell growth at 0.1 uM after 48 hrs by sulforhodamine B assay; conditions: HT-29, 48 h, read-out: Activity
How it was run: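 Five-dose NCI panel run at 0.01, 0.1, 1, 10 and 100 µM. Cells were in RPMI 1640 with 5% FBS and 2 mM L-glutamine, seeded at 5000–40,000 cells/well and pre-incubated 24 h. Drug was diluted from a DMSO stock into medium with 50 µg/ml gentamicin. Exposure was 48 h at 37 °C, 5% CO2. Cells were fixed with cold TCA and stained with 0.4% SRB, read at 515 nm. Percent growth came from time-zero, control and test absorbances.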

MCF7 = experiment: Cytotoxicity against human MCF7 cells assessed as cell growth at 0.1 uM after 48 hrs by sulforhodamine B assay; conditions: MCF7, 48 h, read-out: Activity
HL-60(TB) = experiment: Growth inhibition of human HL-60(TB) cells after 48 hrs by sulforhodamine B assay; conditions: HL-60, 48 h; for CC50: read-out: LC50 (the source's name)
How it was run: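 HL-60(TB) suspension cells in RPMI 1640 with 5% FBS and 2 mM L-glutamine were treated for 48 h at five concentrations (0.01–100 µM). Settled cells were fixed with 16% TCA (final), SRB-stained and read at 515 nm. GI50 was the concentration giving (Ti−Tz)/(C−Tz)×100 = 50 from log concentration–growth curves, expressed as ">" if not reached at the top concentration.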

SNB-75 = experiment: Cytotoxicity against human SNB75 cells assessed as cell growth at 10 '-5 M after 48 hrs by sulforhodamine B assay; conditions: SNB-75, 48 h, read-out: Activity
HCT-116 = experiment: Cytotoxicity against human HCT116 cells assessed as cell growth at 10 '-5 M after 48 hrs by sulforhodamine B assay; conditions: HCT-116, 48 h, read-out: Activity
How it was run: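 Primary one-dose screen across the NCI 60-line panel at 10 µM. Cells were grown in RPMI 1640 with 5% FBS and 2 mM L-glutamine and held 24 h before drug. Drug was diluted from a DMSO concentrate. Exposure was 48 h at 37 °C, 5% CO2. Cells were fixed with TCA and stained with SRB, with absorbance read at 515 nm. Percent growth was calculated against time-zero and untreated control.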

786-0 [12] = experiment: Cytotoxicity against human 786-0 cells assessed as cell growth at 10 '-5 M after 48 hrs by sulforhodamine B assay; conditions: 786-0, 48 h, read-out: Activity
How it was run: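 Primary NCI-60 single-dose screen at 10 µM. Cells were grown in RPMI 1640 with 5% FBS and 2 mM L-glutamine and plated 24 h before drug addition. Compound was solubilized in DMSO, then exposed for 48 h at 37 °C under 5% CO2. Cells were TCA-fixed and stained with SRB, and absorbance was read at 515 nm. Growth was expressed relative to time-zero and untreated controls.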

PC-3 = experiment: Cytotoxicity against human PC3 cells assessed as cell growth at 0.1 uM after 48 hrs by sulforhodamine B assay; conditions: PC-3, 48 h, read-out: Activity

SMILES | GI50 (SW-620 [1]) | TGI (SW-620 [1]) | CC50 (SW-620 [1]) | GI50 (MDA-MB-231 [2]) | LC50 (concentration killing 50% of cells) (MDA-MB-231 [2]) | TGI (MDA-MB-231 [2]) | growth at 0.01 µM (OVCAR-5 [3]) | growth at 1 µM (RPMI-8226) | GI50 (OVCAR-3 [4]) | TGI (OVCAR-3 [4]) | CC50 (OVCAR-3 [4]) | growth at 10 µM (SR) | growth at 0.01 µM (MDA-MB-231 [5]) | growth at 0.01 µM (SF-539) | growth at 0.01 µM (SK-MEL-5 [6]) | growth at 0.1 µM (SW-620 [7]) | growth at 100 µM (MDA-MB-435) | growth at 100 µM (OVCAR-3 [8]) | growth at 1 µM (786-0 [9]) | growth at 0.1 µM (UO-31) | other results
Clc1cccc(Cl)c1Nc1nc2cccc(Cl)c2s1 | 1.32 µM | 2.78 µM | 5.86 µM | 0.304 µM | 4.06 µM | 1.42 µM | 102% | 46% | 0.983 µM | 2.2 µM | 4.86 µM | -49% | 92% | 97% | 94% | 91% | -67% | -76% | 52% | 56% | growth at 10 µM (OVCAR-5 [10]): -93%; growth at 0.1 µM (SK-MEL-5 [11]): 90%; growth at 0.1 µM (HT-29): 96%; growth at 0.1 µM (MCF7): 87%; GI50 (HL-60(TB)): 1.32 µM; TGI (HL-60(TB)): 3.75 µM; CC50 (HL-60(TB)): 20.6 µM; growth at 10 µM (SNB-75): -26.9%; growth at 10 µM (HCT-116): -87.1%; growth at 10 µM (786-0 [12]): -59.7%; growth at 0.1 µM (PC-3): 81%
Cc1ccc2nc(Nc3c(C)cccc3C)sc2c1 | 0.949 µM | > 100 µM | > 100 µM | 0.528 µM | > 100 µM | 59.8 µM | 93% | 75% | > 100 µM | > 100 µM | > 100 µM | 13% | 85% | 99% | 95% | 94% | -10% | 66% | 81% | 97% | growth at 10 µM (OVCAR-5 [10]): 65%; growth at 0.1 µM (SK-MEL-5 [11]): 92%; growth at 0.1 µM (HT-29): 92%; growth at 0.1 µM (MCF7): 92%; TGI (HL-60(TB)): > 100 µM; CC50 (HL-60(TB)): > 100 µM; growth at 10 µM (SNB-75): -15.5%; growth at 10 µM (HCT-116): 19.4%; growth at 10 µM (786-0 [12]): 57.8%; growth at 0.1 µM (PC-3): 94%
